We go through 35 compounds from ChEMBL document CHEMBL4049426, “Identification of the Clinical Candidate (R)-(1-(4-Fluorophenyl)-6-((1-methyl-1H-pyrazol-4-yl)sulfonyl)-4,4a,5,6,7,8-hexahydro-1H-pyrazolo[3,4-g]isoquinolin-4a-yl)(4-(trifluoromethyl)pyridin-2-yl)methanone (CORT125134): A Selective Glucocorticoid Receptor (GR) Antagonist” (J Med Chem, 2017).

The Cmax is the maximum level reached in the sampled fluid or tissue. The term Ki denotes the equilibrium dissociation constant of an inhibitor or competing ligand from its target. For orientation: AUC means the area under the concentration-time curve, a measure of exposure. High values mean high exposure, low ones low exposure.

A short description of data set [1]: Cmax in Sprague-Dawley CD-1 rat plasma at 3 mg/kg, po administered as cassette dose via gavage measured up to 24 hrs by LC/MS analysis. Further details: dose 3 mg/kg, route oral. The data set is classed as ADME, organism-based. Summed up:
(§1)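 Three male Sprague Dawley CD-1 rats (220-250g) with jugular vein catheters; three test compounds plus a reference dosed together by oral gavage, 3mg/kg each, in DMSO:0.5% methylcellulose 10:90 (0.6mg/mL per compound), 5mL/kg. Plasma sampled pre-dose and at 0.25, 0.5, 1, 2, 4, 6, 8, 24 h; LC/MS.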

The target in data set [2] is T1, Glucocorticoid receptor (Homo sapiens, UniProt P04150).
T1 sequence (P04150 whole entry): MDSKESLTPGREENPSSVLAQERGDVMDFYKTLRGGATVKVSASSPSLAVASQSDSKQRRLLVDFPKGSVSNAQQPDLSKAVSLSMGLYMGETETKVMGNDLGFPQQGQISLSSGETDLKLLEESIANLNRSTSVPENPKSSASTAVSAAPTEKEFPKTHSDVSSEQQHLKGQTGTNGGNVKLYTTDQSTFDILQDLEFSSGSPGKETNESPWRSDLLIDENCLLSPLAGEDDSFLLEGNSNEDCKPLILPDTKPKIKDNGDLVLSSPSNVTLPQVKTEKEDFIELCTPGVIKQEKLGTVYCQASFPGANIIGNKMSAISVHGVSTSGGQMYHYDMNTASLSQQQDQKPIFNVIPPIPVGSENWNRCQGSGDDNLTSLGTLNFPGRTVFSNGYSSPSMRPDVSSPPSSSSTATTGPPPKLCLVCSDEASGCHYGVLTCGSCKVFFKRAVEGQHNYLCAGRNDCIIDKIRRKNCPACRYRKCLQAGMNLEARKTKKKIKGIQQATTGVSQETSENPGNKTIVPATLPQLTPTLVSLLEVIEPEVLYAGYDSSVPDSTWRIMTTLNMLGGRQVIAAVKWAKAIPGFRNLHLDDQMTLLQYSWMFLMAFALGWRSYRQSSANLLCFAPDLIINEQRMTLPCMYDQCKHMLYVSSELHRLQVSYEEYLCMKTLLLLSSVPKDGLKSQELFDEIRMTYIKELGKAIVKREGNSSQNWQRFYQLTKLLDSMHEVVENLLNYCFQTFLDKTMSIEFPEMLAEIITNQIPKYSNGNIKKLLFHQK
Kind of data set: Antagonist activity at glucocorticoid receptor in human HepG2 cells assessed as inhibition of dexamethasone-induced tyrosine amino transferase activity preincubated for 30 mins followed by dexamethasone addition measured after 20 hrs. The format is cell-based.

The nature of data set [3]: AUC in Sprague-Dawley CD-1 rat plasma at 3 mg/kg, po administered as cassette dose via gavage measured up to 24 hrs by LC/MS analysis. The format is ADME, organism-based. On the set-up: time < 24 hr, dose 3 mg/kg, route oral. Summed up:
as §1

Data set [4] has as its target T1, Glucocorticoid receptor. The data set is described as follows: Displacement of fluormone GS Red from human glucocorticoid receptor after 4 hrs by fluorescence polarization assay. (In general: In fluorescence polarisation assays a small probe gives low polarisation when free and higher when bound to something large.)

With `CCn1cc(S(=O)(=O)N2CCC3=Cc4c(cnn4-c4ccc(F)cc4)C[C@]3(C(=O)c3cc(C(F)(F)F)ccn3)C2)cn1`, the highest concentration (Cmax) in data set [1] turned out to be 126 ng/mL. Further, the Ki on Glucocorticoid receptor [2] was found to be 4.6 nM. Moreover, in data set [3], the exposure (AUC) at 24 h was 701 ng·h/mL.

For `CCc1ccnc(C(=O)[C@]23Cc4cnn(-c5ccc(F)cc5)c4C=C2CCN(S(=O)(=O)c2cccc(C#N)c2)C3)c1`, the inhibitory constant (Ki) on Glucocorticoid receptor [4] was 0.19 nM; at Glucocorticoid receptor [2], 1.7 nM.

Consider `O=C(c1ccccn1)[C@]12Cc3cnn(-c4ccc(F)cc4)c3C=C1CCN(S(=O)(=O)c1cc(F)cc(F)c1)C2`, for which, in data set [1], the highest level (Cmax) was 72 ng/mL. In addition, the Ki at Glucocorticoid receptor [4] was 0.12 nM; on Glucocorticoid receptor [2] it was 9.2 nM. In data set [3], the AUC at 24 h stood at 143 ng·h/mL.

Regarding `O=C(c1nccs1)[C@]12Cc3cnn(-c4ccc(F)cc4)c3C=C1CCN(S(=O)(=O)c1cccc(C(F)(F)F)c1)C2`, the concentration in data set [1] peaked (Cmax) at 103 ng/mL. Further, the Ki at Glucocorticoid receptor [4] worked out at 0.48 nM; on Glucocorticoid receptor [2], 17 nM. The AUC at 24 h in data set [3] stood at 446 ng·h/mL.

Consider `Cn1nncc1S(=O)(=O)N1CC[C@H]2Cc3c(cnn3-c3ccc(F)cc3)C[C@]2(C(=O)c2cc(C(F)(F)F)ccn2)C1`, for which the inhibition constant (Ki) at Glucocorticoid receptor [2] was 120 nM.

In turn, `Cc1cccc(S(=O)(=O)N2CCC3=Cc4c(cnn4-c4ccc(F)cc4)C[C@]3(C(=O)c3cc(C)ccn3)C2)c1` had a maximum concentration (Cmax) in data set [1] of 11 ng/mL. Further, the results for the inhibition constant (Ki) on Glucocorticoid receptor [4] and on Glucocorticoid receptor [2] were 0.08 nM and 3.3 nM, respectively. In data set [3], the area under the curve (AUC) at 24 h stood at 44 ng·h/mL.

As for `Cc1ccnc(C(=O)[C@]23Cc4cnn(-c5ccc(F)cc5)c4C=C2CCN(S(=O)(=O)c2cccc(C(F)(F)F)c2)C3)c1`, the inhibitory constant (Ki) on Glucocorticoid receptor [4] came to 0.21 nM; at Glucocorticoid receptor [2] it was 5.1 nM.

Consider `Cc1ccnc(C(=O)[C@]23Cc4cnn(-c5ccc(F)cc5)c4C=C2CCN(S(=O)(=O)c2cc(F)cc(F)c2)C3)c1`, for which the results for the inhibition constant Ki at Glucocorticoid receptor [4] and on Glucocorticoid receptor [2] were 0.14 nM and 4.3 nM, respectively.

For `Cc1ccnc(C(=O)[C@]23Cc4cnn(-c5ccc(F)cc5)c4C=C2CCN(S(=O)(=O)c2ccc(F)c(F)c2)C3)c1`, the Cmax in data set [1] came out at 113 ng/mL. For the same compound, the values for the inhibition constant Ki at Glucocorticoid receptor [4] and at Glucocorticoid receptor [2] were 0.14 nM and 5.7 nM, respectively. This compound also gave an AUC at 24 h in data set [3] of 421 ng·h/mL.

For the compound `N#Cc1cccc(S(=O)(=O)N2CCC3=Cc4c(cnn4-c4ccc(F)cc4)C[C@]3(C(=O)c3ccccn3)C2)c1`, the highest level in data set [1] (Cmax) was 140 ng/mL. For the same compound, the exposure (AUC) at 24 h in data set [3] stood at 239 ng·h/mL.

In the case of `Cc1ccc(C(=O)[C@]23Cc4cnn(-c5ccc(F)cc5)c4C=C2CCN(S(=O)(=O)c2cccc(C)c2)C3)nc1`, the Ki was 0.14 nM on Glucocorticoid receptor [4] and 7.5 nM on Glucocorticoid receptor [2].

As for `O=C(c1cc(C(F)(F)F)ccn1)[C@]12Cc3cnn(-c4ccc(F)cc4)c3C=C1CCN(S(=O)(=O)c1cn[nH]c1)C2`, the inhibition constant Ki at Glucocorticoid receptor [2] turned out to be 7.6 nM.

With `O=C(c1ccccn1)[C@]12Cc3cnn(-c4ccc(F)cc4)c3C[C@@H]1CCN(S(=O)(=O)c1cccc(C(F)(F)F)c1)C2`, the inhibition constant Ki on Glucocorticoid receptor [2] is 44 nM.

On to `Cn1cc(S(=O)(=O)N2CCC3=Cc4c(cnn4-c4ccc(F)cc4)C[C@]3(C(=O)c3ccccn3)C2)cn1`, for which the maximum concentration (Cmax) in data set [1] was found to be 150 ng/mL. At Glucocorticoid receptor [2], the Ki turned out to be 28 nM. In data set [3], this compound showed an area under the curve (AUC) at 24 h of 780 ng·h/mL.

Compound `Cc1cnc(C(=O)[C@]23Cc4cnn(-c5ccc(F)cc5)c4C=C2CCN(S(=O)(=O)c2ccc(F)c(F)c2)C3)s1` showed a Cmax in data set [1] of 30 ng/mL. Also, the Ki was 1.3 nM at Glucocorticoid receptor [4] and 7.4 nM at Glucocorticoid receptor [2]. The compound further registered an exposure (AUC) at 24 h in data set [3] of 135 ng·h/mL.

The compound `Cn1cc(S(=O)(=O)N2CCC3=Cc4c(cnn4-c4ccc(F)cc4)C[C@]3(C(=O)c3cc(C(F)(F)F)ccn3)C2)nn1` came in with a Cmax in data set [1] of 91.5 ng/mL. On Glucocorticoid receptor [2], the Ki is 9.7 nM. Further, in data set [3], the AUC at 24 h stood at 450 ng·h/mL.

Consider `Cc1cccc(S(=O)(=O)N2CCC3=Cc4c(cnn4-c4ccc(F)cc4)C[C@]3(C(=O)c3cccc(C)n3)C2)c1`, for which the Ki came to 0.2 nM at Glucocorticoid receptor [4] and 14 nM on Glucocorticoid receptor [2].

Consider `O=C(c1ccccn1)[C@]12Cc3cnn(-c4ccc(F)cc4)c3C=C1CCN(S(=O)(=O)c1ccc(F)c(F)c1)C2`, for which the Cmax in data set [1] amounted to 215 ng/mL. For the same compound, the area under the curve (AUC) at 24 h in data set [3] came to 974 ng·h/mL.

In the case of `Cn1cc(S(=O)(=O)N2CC[C@H]3Cc4c(cnn4-c4ccc(F)cc4)C[C@]3(C(=O)c3cc(C(F)(F)F)ccn3)C2)cn1`, at Glucocorticoid receptor [2], the Ki was 34 nM.

For the compound `Cn1ccc(S(=O)(=O)N2CC[C@H]3Cc4c(cnn4-c4ccc(F)cc4)C[C@]3(C(=O)c3cc(C(F)(F)F)ccn3)C2)n1`, the Ki on Glucocorticoid receptor [2] is 24 nM.

Turning to `Cc1ccnc(C(=O)[C@]23Cc4cnn(-c5ccc(F)cc5)c4C=C2CCN(S(=O)(=O)c2ccc(C(F)(F)F)c(F)c2)C3)c1`, in data set [1], the Cmax is 48 ng/mL. For the same compound, the results for the inhibition constant (Ki) at Glucocorticoid receptor [4] and on Glucocorticoid receptor [2] were 0.42 nM and 7.5 nM, respectively. Moreover, the AUC at 24 h in data set [3] came to 173 ng·h/mL.

As for `Cc1csc(C(=O)[C@]23Cc4cnn(-c5ccc(F)cc5)c4C=C2CCN(S(=O)(=O)c2cccc(C(F)(F)F)c2)C3)n1`, the Ki amounted to 0.88 nM on Glucocorticoid receptor [4] and 63 nM at Glucocorticoid receptor [2].

On to `CCn1nccc1S(=O)(=O)N1CC[C@H]2Cc3c(cnn3-c3ccc(F)cc3)C[C@]2(C(=O)c2cc(C(F)(F)F)ccn2)C1`, for which the inhibition constant Ki on Glucocorticoid receptor [2] was found to be 68 nM.

Consider `Cn1cc(S(=O)(=O)N2CC[C@H]3Cc4c(cnn4-c4ccc(F)cc4)C[C@]3(C(=O)c3cc(C(F)(F)F)ccn3)C2)nn1`, for which the Ki on Glucocorticoid receptor [2] was 60 nM.

`Cc1ccnc(C(=O)[C@]23Cc4cnn(-c5ccc(F)cc5)c4C=C2CCN(S(=O)(=O)c2cccc(C#N)c2)C3)c1`: in data set [1], the highest level (Cmax) was 70 ng/mL. The values for the inhibition constant (Ki) at Glucocorticoid receptor [4] and at Glucocorticoid receptor [2] were 0.15 nM and 4.5 nM, respectively. The same compound yielded an AUC at 24 h in data set [3] of 217 ng·h/mL.

As to `Cc1cnc(C(=O)[C@]23Cc4cnn(-c5ccc(F)cc5)c4C=C2CCN(S(=O)(=O)c2ccc(Cl)c(Cl)c2)C3)s1`, the Cmax in data set [1] was found to be 30 ng/mL. Moreover, the Ki was 0.32 nM on Glucocorticoid receptor [4] and 7.4 nM at Glucocorticoid receptor [2]. Moreover, the AUC at 24 h in data set [3] stood at 135 ng·h/mL.

For `Cc1c(S(=O)(=O)N2CCC3=Cc4c(cnn4-c4ccc(F)cc4)C[C@]3(C(=O)c3cc(C(F)(F)F)ccn3)C2)cnn1C`, the Cmax in data set [1] was found to be 110 ng/mL. Moreover, the Ki at Glucocorticoid receptor [2] worked out at 12 nM. This compound returned an AUC at 24 h in data set [3] of 283 ng·h/mL.

Regarding `O=C(c1ccccn1)[C@]12Cc3cnn(-c4ccc(F)cc4)c3C=C1CCN(S(=O)(=O)c1ccc(C(F)(F)F)c(F)c1)C2`, the highest level in data set [1] (Cmax) was 125 ng/mL. In data set [3], the AUC at 24 h came out at 726 ng·h/mL.

For `Cn1ncc(S(=O)(=O)N2CCC3=Cc4c(cnn4-c4ccc(F)cc4)C[C@]3(C(=O)c3cc(C(F)(F)F)ccn3)C2)n1` [NENOCORILANT], the Cmax in data set [1] is 255 ng/mL. For the same compound, the inhibition constant Ki on Glucocorticoid receptor [2] came out at 3.1 nM. In data set [3], this compound had an area under the curve (AUC) at 24 h of 860 ng·h/mL.

With `Cc1cnc(C(=O)[C@]23Cc4cnn(-c5ccc(F)cc5)c4C=C2CCN(S(=O)(=O)c2cccc(C(F)(F)F)c2)C3)s1`, the Ki on Glucocorticoid receptor [4] is 0.29 nM; at Glucocorticoid receptor [2], 10 nM.

Turning to `Cc1n[nH]c(C)c1S(=O)(=O)N1CCC2=Cc3c(cnn3-c3ccc(F)cc3)C[C@]2(C(=O)c2cc(C(F)(F)F)ccn2)C1`, at Glucocorticoid receptor [2], the Ki turned out to be 69 nM.

The compound `Cc1cccc(S(=O)(=O)N2CCC3=Cc4c(cnn4-c4ccc(F)cc4)C[C@]3(C(=O)c3ccccn3)C2)c1` displayed a Cmax in data set [1] of 31 ng/mL. Besides, the AUC at 24 h in data set [3] is 83 ng·h/mL.

Consider `O=C(c1nccs1)[C@]12Cc3cnn(-c4ccc(F)cc4)c3C=C1CCN(S(=O)(=O)c1ccc(F)c(F)c1)C2`, for which the Ki on Glucocorticoid receptor [4] stood at 0.23 nM; at Glucocorticoid receptor [2] it was 37 nM.

Regarding `Cn1nncc1S(=O)(=O)N1CCC2=Cc3c(cnn3-c3ccc(F)cc3)C[C@]2(C(=O)c2cc(C(F)(F)F)ccn2)C1`, the Ki on Glucocorticoid receptor [2] was found to be 31 nM.

As for `O=C(c1ccccn1)[C@]12Cc3cnn(-c4ccc(F)cc4)c3C=C1CCN(S(=O)(=O)c1ccc(C(F)(F)F)cc1)C2` [DAZUCORILANT], at Glucocorticoid receptor [2], the inhibitory constant (Ki) amounted to 12 nM.
